This passage reports HC50, Activity and MIC results from ChEMBL document CHEMBL4699493, “Development of Bis-cyclic Imidazolidine-4-one Derivatives as Potent Antibacterial Agents” (J Med Chem, 2020).

Values after ≈ are worked out from the molar mass of the structure shown. Active and inactive are the calls of the source. No cut-off for these calls is given here.

A short description of data set [1]: Hemolytic activity against mouse RBC measured after 1 hr by microplate reader analysis. The format is ADME, cell-based, Erythrocyte. Particulars: mouse red blood cells (erythrocytes). A digest of the protocol:
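Mouse red blood cells collected by centrifugation (500–700g, 10 min), washed three times in PBS, and diluted 20-fold in PBS. Mixed with 2-fold serial dilutions of compound (starting at 1 mg/mL in PBS) and incubated 1 h at 37 °C. After centrifugation, supernatant absorbance read at 540 nm. % hemolysis calculated relative to PBS (0%) and 2% Triton (100%). At least three repeats in duplicate.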

In a further data set the test system is Escherichia coli. As to the kind of experiment: Bactericidal activity against Escherichia coli ATCC 25922 at 24 to 48 microg/ml measured after 30 mins by time kill assay. The format is functional, organism-based. To be noted: dose microg/ml 24-48, time 30.0 min. A digest of the protocol: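 Mid-log bacteria at 10^6 CFU/mL incubated with compound (12, 24, 48 μg/mL) at 37 °C for 10, 30, 60, 120 min; untreated control. Mixtures diluted 10^4-fold, plated on TSB agar, incubated 20 h at 37 °C, colonies counted and plotted against time. Three repeats.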

The subject of data set [2] is Staphylococcus aureus. As to the kind of experiment: Antibacterial activity against methicillin-resistant Staphylococcus aureus ATCC 33591. The format is functional. The essentials: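 Broth microdilution in TSB. Strains were grown 16 h, subcultured 6 h to log phase, then diluted to 10^6 CFU/mL by OD600. Compound came from a 5 mg/mL DMSO stock diluted in TSB and serially diluted, top final concentration 25 μg/mL. MIC was the lowest concentration giving complete growth inhibition. Done ≥3 times in duplicate.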

A further data set deals with Klebsiella pneumoniae. As to the kind of experiment: Antibacterial activity against Klebsiella pneumoniae ATCC 13383. The class given is functional. A digest of the protocol: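 Broth microdilution in TSB. Stocks at 5 mg/mL in DMSO diluted with TSB to 100 μg/mL, then serially diluted; highest test concentration 25 μg/mL. Bacteria grown 16 h, subcultured 6 h to log phase, adjusted to 10^6 CFU/mL by OD600. MIC = lowest concentration giving complete growth inhibition. At least three repeats, each in duplicate.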

In data set [3] the test system is Staphylococcus aureus. As to the kind of experiment: Antibacterial activity against methicillin-resistant Staphylococcus aureus ATCC 33591 in presence of monovalent Na+ and K+. The class given is functional. The essentials:
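MIC set up as in the standard broth microdilution (log-phase inoculum at 10^6 CFU/mL, complete growth inhibition end point). The medium was TSB dissolved in 1× PBS (7.5 g per 250 mL) and autoclaved, supplying Na+ and K+.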

Data set [4] has as its system Staphylococcus aureus. The data set can be described thus: Antibacterial activity against methicillin-resistant Staphylococcus aureus ATCC 33591 in presence of divalent Ca2+. The class given is functional. A digest of the protocol:
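MIC set up as in the standard TSB broth microdilution (log-phase inoculum at 10^6 CFU/mL, complete growth inhibition end point). The medium was TSB prepared in DI water with CaCl2 added to 2 mM.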

For data set [5], the system named is Cell membrane. As to the kind of experiment: Induction of inner membrane permeabilization in Escherichia coli ATCC 25922 at 2 times MIC measured for 12 mins by propidium iodide staining based fluorescence microscopic analysis. The class given is functional, subcellular. The essentials:
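Mid-log bacteria pelleted at 1000g, washed three times in 5 mM HEPES/5 mM glucose, and resuspended to 10^6 CFU/mL. PI added (50 μL of a 10 μM solution to 150 μL of cells). Fluorescence (ex 535 nm, em 617 nm) read every 2 min for about 8 min, then compound added and reading continued for 12 min. Water added as the no-drug control. Three repeats.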

Data set [6] concerns Cell membrane. The data set can be described thus: Induction of cell membrane disruption in Escherichia coli ATCC 25922 assessed as propidium iodide-positive cells at 2 times MIC after 2 hrs by fluorescence microscopic analysis. The format is subcellular. A digest of the protocol:
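Bacteria from a 10^6 CFU/mL suspension diluted 100-fold and treated with compound at 2 × MIC for 2 h. Cells pelleted (4000g, 15 min, 4 °C), washed three times in PBS, and stained 15 min with PI (5 μg/mL) and DAPI (10 μg/mL). Imaged by oil-immersion fluorescence microscopy; untreated controls included. Three repeats in duplicate.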

Data set [7] has as its system Staphylococcus aureus. As to the kind of experiment: Antibacterial activity against methicillin-resistant Staphylococcus aureus ATCC 33591 measured for 13 passages. The format is functional, organism-based. A digest of the protocol:
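Serial-passage resistance test. A first MIC was run by TSB broth microdilution. Bacteria from the well after the last clear well were resuspended to about 10^6 CFU/mL for the next MIC. This was repeated for 13 passages.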

The subject of data set [8] is Cell membrane. The data set can be described thus: Induction of cell membrane disruption in Escherichia coli ATCC 25922 at 2 times MIC after 2 hrs by transmission electron microscopic analysis. The class given is subcellular. The essentials:
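Bacteria at 10^6 CFU/mL treated with compound at 2 × MIC for 2 h at 37 °C; untreated controls included. Cells pelleted, washed three times in PBS, resuspended in deionized water, dropped onto grids, blotted, vacuum-dried at 50 °C for 30 s, and imaged by TEM.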

Data set [9] concerns Cell membrane. As to the kind of experiment: Induction of cell membrane disruption in methicillin-resistant Staphylococcus aureus ATCC 33591 assessed as propidium iodide-positive cells at 2 times MIC after 2 hrs by fluorescence microscopic analysis. The class given is subcellular. The essentials: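 A 10^6 CFU/mL suspension was diluted 100-fold and treated at 2× MIC for 2 h. Cells were pelleted (4000g, 15 min, 4 °C), washed three times in PBS, then stained 15 min with PI (5 μg/mL) and DAPI (10 μg/mL). Imaged by oil-immersion fluorescence microscopy alongside an untreated control. Three repeats in duplicate.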

In turn, `CCCCCCCCCC(=O)N[C@@H](CCCCN)CN1CC(=O)N(c2ccc(N3CN(C[C@H](CCCCN)NC(=O)CCCCCCCCC)CC3=O)cc2)C1` displayed a 50% haemolytic concentration (HC50) at 1 h in [1] above 250 µg/mL. Besides, the outcome in the data set on Escherichia coli, with Cell membrane [5], with Cell membrane [6], with Staphylococcus aureus [7], in the data set on Cell membrane [8] and with Cell membrane [9] was Active. The MIC came out at 2 µg/mL (≈ 2.55 µM) in the data set with Staphylococcus aureus [2], 5 µg/mL (≈ 6.38 µM) against Klebsiella pneumoniae, 4 µg/mL with Staphylococcus aureus [3] and 2 µg/mL in the data set with Staphylococcus aureus [4].

Usually HC50 stands for the concentration giving 50% haemolysis. Usually MIC stands for the least concentration at which growth counts as inhibited.
